Among the data in ChEMBL document CHEMBL1124097, “9-(2-Fluorobenzyl)-6-(alkylamino)-9H-purines. A new class of anticonvulsant agents” (1988) are inhibition in vivo and ED50 values, retold here.

Structures are written as SMILES. Some results are limits rather than exact numbers.

Holding throughout (assay type): functional
Assay [1] concerns Rattus norvegicus. Nature of the assay: Anticonvulsant activity against maximal electroshock-induced seizures in rats after ip administration at 25 mg/kg (compared to standard). The settings on record: route intraperitoneal. (In general: In the maximal electroshock model the usual endpoint is tonic extension of the hind limbs.)
Assay [2] has as its system Rattus norvegicus. Nature of the assay: Anticonvulsant activity against maximal electroshock-induced seizures in rats after intraperitoneal administration. The note with it: ip. The procedure, abridged:
(§1)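 Male Sprague-Dawley rats were protected against maximal electroshock-induced seizures. The ED50 is the dose that protects 50% of animals from the hind-limb extensor component, calculated by the method of Miller. For ED50s given with standard error, at least 12 animals per dose level and four doses per compound were used. Otherwise, three doses with six animals per point were used.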

Assay [3] relates to Rattus norvegicus. Nature of the assay: Anticonvulsant activity against maximal electroshock-induced seizures in rats after oral administration. The method, boiled down: as §1

With `CNc1ncnc2c1ncn2Cc1cccc(OCc2ccccc2)c1`, the inhibition in vivo at 25 mg/kg in the assay with Rattus norvegicus [1] was determined as 17%. In turn, `Fc1ccccc1Cn1cnc2c(NC3CCC3)ncnc21` displayed an ED50 in the assay with Rattus norvegicus [2] of 33 mg/kg. In the assay on Rattus norvegicus [3], `CNc1ncnc2c1ncn2Cc1c(F)cccc1F` registered a median effective dose (ED50) of 2.7 mg/kg. `CNc1ncnc2c1ncn2Cc1ccc(N)cc1` returned an ED50 in the assay on Rattus norvegicus [2] of 25 mg/kg. Still for that read-out and setting: with `CC(C)(C)Nc1ncnc2c1ncn2Cc1ccccc1F` the figure was over 50 mg/kg. Same read-out and setting: with `CNc1ncnc2c1ncn2Cc1ccccc1C(F)(F)F` the figure was 20 mg/kg; with `CNc1ncnc2c1ncn2Cc1c(F)cccc1Cl`, 12.5 mg/kg. As to `CN(C)c1ncnc2c1ncn2Cc1c(F)cccc1Cl`, the results for the ED50 in the assay on Rattus norvegicus [2] and in the assay on Rattus norvegicus [3] were 5 mg/kg and 10 mg/kg, respectively.

Take `CNc1ncnc2c1ncn2Cc1ccccc1C`: the ED50 in the assay with Rattus norvegicus [2] came to 10 mg/kg; in the assay on Rattus norvegicus [3], 25 mg/kg. In the same order, the values of `CNc1ncnc2c1ncn2Cc1ccccc1` are 5 mg/kg and 12 mg/kg. In the assay on Rattus norvegicus [2], `CNc1ncnc2c1ncn2Cc1cccc(F)c1` came in with a 50% effective dose (ED50) of 7 mg/kg. The same measure, in the same setting: the same measure for `CNc1ncnc2c1ncn2Cc1ccc(F)cc1F`: 20 mg/kg. As to `Nc1ncnc2c1ncn2Cc1ccccc1F`, the results for the ED50 in the assay on Rattus norvegicus [2] and with Rattus norvegicus [3] were 4.5 mg/kg and 12 mg/kg, respectively.

In the assay on Rattus norvegicus [1], `CNc1ncnc2c1ncn2Cc1cccc(O)c1` returned an inhibition in vivo at 25 mg/kg of 0%. On to `Fc1ccccc1Cn1cnc2c(N3CCCC3)ncnc21`, for which the figures for the 50% effective dose (ED50) in the assay on Rattus norvegicus [2] and in the assay with Rattus norvegicus [3] were 12.5 mg/kg and 35 mg/kg, respectively. In the same order, the values of `CNc1ncnc2c1ncn2Cc1cccc(F)c1F` are 18 mg/kg and over 50 mg/kg.

In the assay on Rattus norvegicus [2], `Fc1ccccc1Cn1cnc2c(N3CCC3)ncnc21` returned a median effective dose (ED50) of over 50 mg/kg.

With `CN(C)c1ncnc2c1ncn2Cc1ccccc1`, the values for the ED50 in the assay on Rattus norvegicus [2] and in the assay on Rattus norvegicus [3] were 6 mg/kg and 12 mg/kg, respectively. Turning to `CNc1ncnc2c1ncn2Cc1ccccc1Cl`, the ED50 turned out to be 6.2 mg/kg in the assay on Rattus norvegicus [2] and 12.5 mg/kg in the assay on Rattus norvegicus [3]. In the assay with Rattus norvegicus [1], `CNc1ncnc2c1ncn2Cc1ccc(F)cc1` had an inhibition in vivo at 25 mg/kg of 33%. Compound `CNc1ncnc2c1ncn2Cc1ccc([N+](=O)[O-])cc1` yielded an inhibition in vivo at 25 mg/kg in the assay on Rattus norvegicus [1] of 0%. Regarding `CN(C=O)c1ncnc2c1ncn2Cc1ccccc1F`, the ED50 in the assay with Rattus norvegicus [2] was 11 mg/kg; in the assay with Rattus norvegicus [3], 25 mg/kg. As for `O=C1NC(=O)C(c2ccccc2)(c2ccccc2)N1` [PHENYTOIN], in the assay with Rattus norvegicus [2], the 50% effect level (ED50) was put at a dose of 9.6 mg/kg.

By inhibition in vivo is commonly meant the relative decrease from the control value, in per cent. High values mean a strong effect, low ones a weak effect. As usually defined, the ED50 is the midpoint of the dose-response relation. A higher ED50 goes with a need for a large dose.
